# The source made the active and inactive calls. No cut-off for these calls is given here.
# Tests used:
# Trichomonas vaginalis [1] = assay: Cell cycle arrest in Trichomonas vaginalis TV-VP60 assessed as accumulation at G2 phase at 250 uM after 24 hrs using Annexin V FITC and propidium iodide staining by flow cytometry relative to control; assay type: functional
# In short: (§1)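 TV-VP60 trophozoites (fresh clinical isolate) exposed to 250 µM for 6 h or 24 h; cell-cycle distribution measured by flow cytometry and compared with untreated trophozoites.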
# Trichomonas vaginalis [2] = assay: Effect on alteration in size of trophozoites in Trichomonas vaginalis TV-VP60 at 250 uM after 6 to 24 hrs by flow cytometry; assay type: functional, organism-based
# In short: (§2)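 TV-VP60 trophozoites exposed to 250 µM for 6 h and 24 h. Cell size and granularity were read by flow cytometry, with granularity taken as the vacuolization rate.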
# Trichomonas vaginalis [3] = assay: Induction of striking morphological alteration in Trichomonas vaginalis TV-VP60 assessed as abnormal shape of nucleus at 250 uM after 24 hrs by transmission electron microscopic analysis; assay type: functional, organism-based
# Trichomonas vaginalis [4] = assay: Induction of apoptosis in Trichomonas vaginalis TV-VP60 assessed as formation of apoptotic bodies at 250 uM after 6 to 24 hrs by flow cytometry; assay type: functional, organism-based
# Trichomonas vaginalis [5] = assay: Induction of striking morphological alteration in Trichomonas vaginalis TV-VP60 assessed as effect on endoplasmic reticulum at 250 uM after 6 hrs by transmission electron microscopic analysis; assay type: functional, organism-based
# Trichomonas vaginalis [6] = assay: Induction of striking morphological alteration in Trichomonas vaginalis TV-VP60 assessed as striate vacuolization close to nucleus at 250 uM after 24 hrs by transmission electron microscopic analysis; assay type: functional, organism-based
# Trichomonas vaginalis [7] = assay: Induction of striking morphological alteration in Trichomonas vaginalis TV-VP60 assessed as loss of original shape of parasites with some fissures on the surface at 250 uM by scanning electron microscopic analysis; assay type: functional, organism-based; settings: TDE = time-dependent effect
# In short: (§3)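 Surface morphology of TV-VP60 trophozoites exposed to 250 µM for 6 h and 24 h was examined by scanning electron microscopy.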
# Trichomonas vaginalis [8] = assay: Growth inhibition of Trichomonas vaginalis TV-VP60 at 250 uM using initial inoculum of 1.0 x 10^5 trophozoites/mL; assay type: functional, organism-based
# In short: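 Kinetic growth curve of TV-VP60 trophozoites with 250 µM present, starting from initial inocula of 1.0 × 10^5 or 5.0 × 10^4 trophozoites/mL. Untreated parasites served as control.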
# Trichomonas vaginalis [9] = assay: Induction of striking morphological alteration in Trichomonas vaginalis TV-VP60 assessed as large peripheral vacuoles between plasma membrane and cytoplasm at 250 uM after 24 hrs by transmission electron microscopic analysis; assay type: functional, organism-based
# Trichomonas vaginalis [10] = assay: Growth inhibition of Trichomonas vaginalis TV-VP60 at 250 uM treated followed by washout measured after 12 hrs growth period; assay type: functional, organism-based
# In short: (§4)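 TV-VP60 trophozoites treated with 250 µM for 12 or 24 h, centrifuged, and the pellet reinoculated into fresh medium without alkaloid. Growth was then followed as a kinetic curve. Untreated trophozoites went through the same procedure for comparison.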
# Trichomonas vaginalis [11] = assay: Induction of vacuolization formation in Trichomonas vaginalis TV-VP60 at 250 uM after 6 to 24 hrs by flow cytometry; assay type: functional, organism-based; in short: as §2
# Trichomonas vaginalis [12] = assay: Induction of striking morphological alteration in Trichomonas vaginalis TV-VP60 assessed as hydrogenosomes on autophagic vacuoles at 250 uM after 24 hrs by transmission electron microscopic analysis; assay type: functional, organism-based
# Trichomonas vaginalis [13] = assay: Growth inhibition of Trichomonas vaginalis TV-VP60 at 250 uM treated followed by washout measured after 48 hrs growth period; assay type: functional, organism-based; in short: as §4
# Trichomonas vaginalis [14] = assay: Induction of striking morphological alteration in Trichomonas vaginalis TV-VP60 assessed as formation of multinucleated cells at 250 uM after 24 hrs by transmission electron microscopic analysis; assay type: functional, organism-based
# Trichomonas vaginalis [15] = assay: Growth inhibition of Trichomonas vaginalis TV-VP60 at 250 uM using initial inoculum of 5 x 10^5 trophozoites/mL; assay type: functional, organism-based
# Trichomonas vaginalis [16] = assay: Induction of striking morphological alteration in Trichomonas vaginalis TV-VP60 assessed as change in size of hydrogenosomes at 250 uM after 6 to 24 hrs by transmission electron microscopic analysis; assay type: functional, organism-based
# Trichomonas vaginalis [17] = assay: Induction of striking morphological alteration in Trichomonas vaginalis TV-VP60 assessed as loss of original shape of parasites with some fissures on the surface at 250 uM after 6 hrs by scanning electron microscopic analysis; assay type: functional, organism-based; in short: as §3
# Trichomonas vaginalis [18] = assay: Cell cycle arrest in Trichomonas vaginalis TV-VP60 assessed as accumulation at S phase at 250 uM after 6 hrs using Annexin V FITC and propidium iodide staining by flow cytometry relative to control; assay type: functional; in short: as §1
# Trichomonas vaginalis [19] = assay: Induction of striking morphological alteration in Trichomonas vaginalis TV-VP60 assessed as degenerated cytoplasm matrix at 250 uM after 24 hrs by transmission electron microscopic analysis; assay type: functional, organism-based
# Trichomonas vaginalis [20] = assay: Cell cycle arrest in Trichomonas vaginalis TV-VP60 assessed as accumulation at G1 phase at 250 uM after 6 hrs using Annexin V FITC and propidium iodide staining by flow cytometry relative to control; assay type: functional; in short: as §1
# Trichomonas vaginalis [21] = assay: Induction of striking morphological alteration in Trichomonas vaginalis TV-VP60 assessed as elongated nucleus at 250 uM after 24 hrs by transmission electron microscopic analysis; assay type: functional, organism-based
# Trichomonas vaginalis [22] = assay: Induction of striking morphological alteration in Trichomonas vaginalis TV-VP60 assessed as pseudocysts at flagella internalization stage at 5 uM after 24 hrs by scanning electron microscopic analysis; assay type: functional, organism-based
# Trichomonas vaginalis [23] = assay: Cytotoxicity against Trichomonas vaginalis TV-VP60 at 2.5 uM to 1 mM after 24 hrs by trypan blue exclusion assay; assay type: functional, organism-based
# In short: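 Dose-response run on 5.0 × 10^5 TV-VP60 trophozoites/mL (fresh clinical isolate), concentrations 2.5 to 1000 µM, 24 h exposure, viable trophozoites counted. Vehicle control included; metronidazole 50 µM used as positive control.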
# Trichomonas vaginalis [24] = assay: Induction of striking morphological alteration in Trichomonas vaginalis TV-VP60 assessed as change in shape of hydrogenosomes at 250 uM after 6 to 24 hrs by transmission electron microscopic analysis; assay type: functional, organism-based
# Trichomonas vaginalis [25] = assay: Cell cycle arrest in Trichomonas vaginalis TV-VP60 assessed as accumulation at G2 phase at 250 uM after 6 hrs using Annexin V FITC and propidium iodide staining by flow cytometry relative to control; assay type: functional; in short: as §1
# Trichomonas vaginalis [26] = assay: Induction of apoptosis in Trichomonas vaginalis TV-VP60 assessed as DNA fragmentation at 250 uM after 6 to 24 hrs by agarose gel electrophoresis; assay type: functional, organism-based
# In short: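 Genomic DNA from TV-VP60 trophozoites treated with 250 µM for 6 h and 24 h was analysed by electrophoresis alongside untreated parasites.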
# Trichomonas vaginalis [27] = assay: Induction of striking morphological alteration in Trichomonas vaginalis TV-VP60 assessed as change in intracellular localization of hydrogenosomes at 250 uM after 6 to 24 hrs by transmission electron microscopic analysis; assay type: functional, organism-based
# Trichomonas vaginalis [28] = assay: Induction of striking morphological alteration in Trichomonas vaginalis TV-VP60 assessed as loss of original shape of parasites with some fissures on the surface at 250 uM after 24 hrs by scanning electron microscopic analysis; assay type: functional, organism-based; in short: as §3
# Trichomonas vaginalis [29] = assay: Induction of phosphatidylserine exposure in Trichomonas vaginalis TV-VP60 at 250 uM after 6 to 24 hrs by Annexin V-FITC staining; assay type: functional, organism-based
# Trichomonas vaginalis [30] = assay: Induction of striking morphological alteration in Trichomonas vaginalis TV-VP60 assessed as effect on golgi apparatus at 250 uM after 6 hrs by transmission electron microscopic analysis; assay type: functional, organism-based
# Trichomonas vaginalis [31] = assay: Cell cycle arrest in Trichomonas vaginalis TV-VP60 assessed as accumulation at G1 phase at 250 uM after 24 hrs using Annexin V FITC and propidium iodide staining by flow cytometry relative to control; assay type: functional; in short: as §1
# Trichomonas vaginalis [32] = assay: Cell cycle arrest in Trichomonas vaginalis TV-VP60 assessed as accumulation at S phase at 250 uM after 24 hrs using Annexin V FITC and propidium iodide staining by flow cytometry relative to control; assay type: functional; in short: as §1
# Trichomonas vaginalis [33] = assay: Cytotoxicity against Trichomonas vaginalis TV-VP60 at 50 uM after 24 hrs by trypan blue exclusion assay; assay type: functional
structure (smiles),measurement,setting,value
COc1c2c(cc3c1C(=O)O[C@H]1[C@@H]3[C@H]3C(=C[C@@H]1O)CCN3C)OCO2 [CANDIMINE],Activity,Trichomonas vaginalis [1],58.97%
same,Activity,Trichomonas vaginalis [2],inactive
same,Activity,Trichomonas vaginalis [3],Active
same,Activity,Trichomonas vaginalis [4],inactive
same,Activity,Trichomonas vaginalis [5],inactive
same,Activity,Trichomonas vaginalis [6],Active
same,Activity,Trichomonas vaginalis [7],tde
same,growth inhibition (GI),Trichomonas vaginalis [8],Active
same,Activity,Trichomonas vaginalis [9],Active
same,growth inhibition (GI),Trichomonas vaginalis [10],inactive
same,Activity,Trichomonas vaginalis [11],Active
same,Activity,Trichomonas vaginalis [12],Active
same,growth inhibition (GI),Trichomonas vaginalis [13],inactive
same,Activity,Trichomonas vaginalis [14],inactive
same,growth inhibition (GI),Trichomonas vaginalis [15],Active
same,Activity,Trichomonas vaginalis [16],Active
same,Activity,Trichomonas vaginalis [17],Active
same,Activity,Trichomonas vaginalis [18],19.89%
same,Activity,Trichomonas vaginalis [19],inactive
same,Activity,Trichomonas vaginalis [20],34.39%
same,Activity,Trichomonas vaginalis [21],Active
same,Activity,Trichomonas vaginalis [22],Active
same,Activity,Trichomonas vaginalis [23],Active
same,Activity,Trichomonas vaginalis [24],Active
same,Activity,Trichomonas vaginalis [25],44.2%
same,Activity,Trichomonas vaginalis [26],inactive
same,Activity,Trichomonas vaginalis [27],Active
same,Activity,Trichomonas vaginalis [28],Active
same,Activity,Trichomonas vaginalis [29],inactive
same,Activity,Trichomonas vaginalis [30],inactive
same,Activity,Trichomonas vaginalis [31],22.66%
same,Activity,Trichomonas vaginalis [32],19.49%
Cc1ncc([N+](=O)[O-])n1CCO [METRONIDAZOLE],Activity,Trichomonas vaginalis [33],100%

# From ChEMBL document CHEMBL1649373, “Candimine-induced cell death of the amitochondriate parasite Trichomonas vaginalis” (2010)
